Test results reported in ChEMBL document CHEMBL2375238, “Synthesis and biological evaluation of oleanolic acid derivatives as PTP1B inhibitors” (Eur J Med Chem, 2013).
pIC50: −log10 of the molar value.

How the values were obtained:
[1] = test system: 3T3-L1; test: Insulin sensitizing activity in mouse 3T3L1 cells assessed as increase in glucose uptake at 10 ug/mL after 50 hrs […] relative to control; assay type: functional
Method in brief: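 3T3-L1 cells were grown in high-glucose DMEM with 10% FBS and, at 90% confluence, differentiated with insulin, dexamethasone and IBMX. After 4 days they were replated, grown 2 days, then made insulin-resistant with low insulin and high dexamethasone for 4 days. Compounds were given in high-glucose medium for 50 h. Supernatant glucose was measured by kit at OD 490 nm, against normal and insulin-resistant controls, in duplicate or triplicate.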

[2] = biological target: T1, Tyrosine-protein phosphatase non-receptor type 1 (Homo sapiens) (UniProt P18031); test: Inhibition of PTP1B (unknown origin) expressed in Escherichia coli expression system using p-nitrophenyl phosphate as substrate assessed as release of p-nitrophenol at 10 ug/mL incubated for 10 mins prior to substrate addition measured after 30 mins relative to control
T1 sequence (whole entry): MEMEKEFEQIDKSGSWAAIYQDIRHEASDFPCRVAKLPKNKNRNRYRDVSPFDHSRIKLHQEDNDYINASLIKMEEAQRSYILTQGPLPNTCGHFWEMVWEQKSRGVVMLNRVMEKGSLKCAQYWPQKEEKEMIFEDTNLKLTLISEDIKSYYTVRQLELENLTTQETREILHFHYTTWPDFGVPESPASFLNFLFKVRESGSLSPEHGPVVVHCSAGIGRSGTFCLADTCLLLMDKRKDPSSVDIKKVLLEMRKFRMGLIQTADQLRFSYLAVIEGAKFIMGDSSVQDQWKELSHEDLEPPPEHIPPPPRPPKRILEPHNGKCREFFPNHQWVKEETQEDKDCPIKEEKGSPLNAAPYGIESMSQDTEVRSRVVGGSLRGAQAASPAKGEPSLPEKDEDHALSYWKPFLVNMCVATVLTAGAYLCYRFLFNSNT
Method in brief: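 Native PTP1B was expressed in E. coli, purified, and diluted in 25 mM HEPES, 50 mM NaCl, 2.5 mM EDTA, 0.1% BSA, pH 7.2. Compounds were dissolved in DMSO and preincubated with enzyme in buffer A (50 mM HEPES, 2.5 mM EDTA, pH 7.0) for 10 min at 37 °C. pNPP was then added for 30 min at 37 °C.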

[3] = biological target: T2, Tyrosine-protein phosphatase non-receptor type 1 (Homo sapiens, UniProt P18031); test: Inhibition of PTP1B (unknown origin) expressed in Escherichia coli expression system using p-nitrophenyl phosphate as substrate assessed as release of p-nitrophenol incubated for 10 mins prior to substrate addition measured after 30 mins
T2 sequence (P18031 whole entry): T1 sequence (whole entry)
Method in brief: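 Native PTP1B purified from E. coli, diluted in 25 mM HEPES, 50 mM NaCl, 2.5 mM EDTA, 0.1% BSA, pH 7.2; inhibitors in DMSO. Enzyme and inhibitor preincubated at 37 °C in 50 mM HEPES, 2.5 mM EDTA, pH 7.0. pNPP then added; stopped after 30 min with 2 M Na2CO3; A405 read. Inhibition from OD against blank and no-inhibitor controls; means of three experiments.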

[4] = biological target: Tyrosine-protein phosphatase non-receptor type 1 (Homo sapiens) (UniProt P18031); conditions: 100 ug/mL

Compound	Activity [1] [%]	Imax [2] [%]	pIC50 [3]	Imax [4] [%]
C[C@@H]1O[C@@H](O[C@H]2CC[C@]3(C)[C@H]4CC=C5[C@@H]6CC(C)(C)CC[C@]6(C(=O)NCCCCCC(=O)O)CC[C@@]5(C)[C@]4(C)CC[C@H]3C2(C)C)[C@@H](O)[C@H](O)[C@@H]1O	59.58	63.2	–	–
COC(=O)CCCCCNC(=O)[C@]12CCC(C)(C)C[C@H]1C1=CC[C@@H]3[C@@]4(C)CC[C@H](O[C@@H]5O[C@H](C(=O)OC)[C@@H](O)[C@H](O)[C@H]5O)C(C)(C)[C@@H]4CC[C@@]3(C)[C@]1(C)CC2	28.29	36.7	–	–
COC(=O)CCCCCNC(=O)[C@]12CCC(C)(C)C[C@H]1C1=CC[C@@H]3[C@@]4(C)CC[C@H](O[C@@H]5O[C@H](CO)[C@@H](O)[C@H](O)[C@H]5O)C(C)(C)[C@@H]4CC[C@@]3(C)[C@]1(C)CC2	–	5.82	–	–
CC1(C)CC[C@@]23CC[C@]4(C)[C@@](OC2=O)([C@@H]3C1)[C@@H](O)C[C@@H]1[C@@]2(C)CC[C@H](O[C@@H]3O[C@H](C(=O)O)[C@@H](O)[C@H](O)[C@H]3O)C(C)(C)[C@@H]2CC[C@]14C	–	16.1	–	–
CC1(C)CC[C@@]23CC[C@]4(C)[C@@](OC2=O)([C@@H]3C1)[C@@H](O)C[C@@H]1[C@@]2(C)CC[C@H](O[C@H]3O[C@H](C(=O)O)[C@@H](O)[C@H](O)[C@@H]3O)C(C)(C)[C@@H]2CC[C@]14C	–	3.72	–	–
CC1(C)CC[C@@]23CC[C@]4(C)[C@@](OC2=O)([C@@H]3C1)[C@@H](O)C[C@@H]1[C@@]2(C)CC[C@H](O[C@@H]3O[C@H](CO)[C@@H](O)[C@H](O)[C@H]3O)C(C)(C)[C@@H]2CC[C@]14C	–	6	–	–
COC(=O)CCCCCNC(=O)[C@]12CCC(C)(C)C[C@H]1C1=CC[C@@H]3[C@@]4(C)CC[C@H](O[C@]5(C(=O)OC)C[C@H](O)[C@@H](NC(C)=O)[C@H]([C@H](O)[C@H](O)CO)O5)C(C)(C)[C@@H]4CC[C@@]3(C)[C@]1(C)CC2	9.54	56	–	–
CN(CCOc1ccc(CC2SC(=O)NC2=O)cc1)c1ccccn1 (stereo not given) [ROSIGLITAZONE]	100	–	–	–
CC1(C)CC[C@]2(C(=O)NCCCCCC(=O)O)CC[C@]3(C)C(=CC[C@@H]4[C@@]5(C)CC[C@H](O[C@@H]6O[C@H](CO)[C@@H](O)[C@H](O)[C@H]6O)C(C)(C)[C@@H]5CC[C@]43C)[C@@H]2C1	6.11	57.6	–	–
COC(=O)CCCCCNC(=O)[C@]12CCC(C)(C)C[C@H]1C1=CC[C@@H]3[C@@]4(C)CC[C@H](O[C@@H]5O[C@H](CO)[C@@H](O[C@@H]6O[C@H](CO)[C@H](O)[C@H](O)[C@H]6O)[C@H](O)[C@H]5O)C(C)(C)[C@@H]4CC[C@@]3(C)[C@]1(C)CC2	–	3.87	–	–
CC1(C)CC[C@@]23CC[C@]4(C)[C@@](OC2=O)([C@@H]3C1)[C@@H](O)C[C@@H]1[C@@]2(C)CC[C@H](O[C@H]3O[C@H](CO)[C@@H](O)[C@H](O)[C@@H]3O)C(C)(C)[C@@H]2CC[C@]14C	–	2.9	–	–
CC(=O)N[C@H]1[C@H]([C@H](O)[C@H](O)CO)O[C@@](O[C@H]2CC[C@]3(C)[C@H]4CC=C5[C@@H]6CC(C)(C)CC[C@]6(C(=O)NCCCCCC(=O)O)CC[C@@]5(C)[C@]4(C)CC[C@H]3C2(C)C)(C(=O)O)C[C@@H]1O	-16.69	46	–	–
COC(=O)CCCCCNC(=O)[C@]12CCC(C)(C)C[C@H]1C1=CC[C@@H]3[C@@]4(C)CC[C@H](O[C@H]5O[C@H](C(=O)OC)[C@@H](O)[C@H](O)[C@@H]5O)C(C)(C)[C@@H]4CC[C@@]3(C)[C@]1(C)CC2	39.18	81.9	4.91	–
COC(=O)CCCCCNC(=O)[C@]12CCC(C)(C)C[C@H]1C1=CC[C@@H]3[C@@]4(C)CC[C@H](O)C(C)(C)[C@@H]4CC[C@@]3(C)[C@]1(C)CC2	–	4.89	–	–
CC(=O)N[C@H]1[C@H]([C@H](O)[C@H](O)CO)O[C@](O[C@H]2CC[C@]3(C)[C@H]4CC=C5[C@@H]6CC(C)(C)CC[C@]6(C(=O)NCCCCCC(=O)O)CC[C@@]5(C)[C@]4(C)CC[C@H]3C2(C)C)(C(=O)O)C[C@@H]1O	10.31	69	–	–
CC1(C)CC[C@]2(C(=O)NCCCCCC(=O)O)CC[C@]3(C)C(=CC[C@@H]4[C@@]5(C)CC[C@H](O[C@@H]6O[C@H](C(=O)O)[C@@H](O)[C@H](O)[C@H]6O)C(C)(C)[C@@H]5CC[C@]43C)[C@@H]2C1	21.52	72	6.25	–
CC1(C)CC[C@]2(C(=O)NCCCCCC(=O)O)CC[C@]3(C)C(=CC[C@@H]4[C@@]5(C)CC[C@H](O[C@@H]6O[C@H](CO)[C@@H](O[C@@H]7O[C@H](CO)[C@H](O)[C@H](O)[C@H]7O)[C@H](O)[C@H]6O)C(C)(C)[C@@H]5CC[C@]43C)[C@@H]2C1	39.13	83.7	5.04	–
SODIUM ORTHOVANAD	–	–	–	100
COC(=O)CCCCCNC(=O)[C@]12CCC(C)(C)C[C@H]1C1=CC[C@@H]3[C@@]4(C)CC[C@H](O[C@H]5O[C@H](CO)[C@@H](O)[C@H](O)[C@@H]5O)C(C)(C)[C@@H]4CC[C@@]3(C)[C@]1(C)CC2	–	1.52	–	–
COC(=O)CCCCCNC(=O)[C@]12CCC(C)(C)C[C@H]1C1=CC[C@@H]3[C@@]4(C)CC[C@H](O[C@@H]5O[C@@H](C)[C@@H](O)[C@@H](O)[C@@H]5O)C(C)(C)[C@@H]4CC[C@@]3(C)[C@]1(C)CC2	–	1.91	–	–
COC(=O)CCCCCNC(=O)[C@]12CCC(C)(C)C[C@H]1C1=CC[C@@H]3[C@@]4(C)CC[C@H](O[C@@H]5O[C@H](C(=O)O)[C@@H](O)[C@H](O)[C@H]5O)C(C)(C)[C@@H]4CC[C@@]3(C)[C@]1(C)CC2	–	11.8	–	–
COC(=O)CCCCCNC(=O)[C@]12CCC(C)(C)C[C@H]1C1=CC[C@@H]3[C@@]4(C)CC[C@H](O[C@@]5(C(=O)OC)C[C@H](O)[C@@H](NC(C)=O)[C@H]([C@H](O)[C@H](O)CO)O5)C(C)(C)[C@@H]4CC[C@@]3(C)[C@]1(C)CC2	-7.74	8.34	–	–
CC1(C)CC[C@]2(C(=O)NCCCCCC(=O)O)CC[C@]3(C)C(=CC[C@@H]4[C@@]5(C)CC[C@H](O)C(C)(C)[C@@H]5CC[C@]43C)[C@@H]2C1	–	14.3	–	–
CC1(C)CC[C@]2(C(=O)NCCCCCC(=O)O)CC[C@]3(C)C(=CC[C@@H]4[C@@]5(C)CC[C@H](O[C@H]6O[C@H](CO)[C@@H](O)[C@H](O)[C@@H]6O)C(C)(C)[C@@H]5CC[C@]43C)[C@@H]2C1	57.55	57	–	–
C[C@@H]1O[C@@H](O[C@H]2CC[C@]3(C)[C@H]4C[C@H](O)[C@]56OC(=O)[C@@]7(CCC(C)(C)C[C@H]75)CC[C@@]6(C)[C@]4(C)CC[C@H]3C2(C)C)[C@@H](O)[C@H](O)[C@@H]1O	–	-1.55	–	–
CC1(C)CC[C@]2(C(=O)NCCCCCC(=O)O)CC[C@]3(C)C(=CC[C@@H]4[C@@]5(C)CC[C@H](O[C@H]6O[C@H](C(=O)O)[C@@H](O)[C@H](O)[C@@H]6O)C(C)(C)[C@@H]5CC[C@]43C)[C@@H]2C1	3.91	64.8	4.79	–
CC1(C)CC[C@@]23CC[C@]4(C)[C@@](OC2=O)([C@@H]3C1)[C@@H](O)C[C@@H]1[C@@]2(C)CC[C@H](O[C@@H]3O[C@H](CO)[C@@H](O[C@@H]5O[C@H](CO)[C@H](O)[C@H](O)[C@H]5O)[C@H](O)[C@H]3O)C(C)(C)[C@@H]2CC[C@]14C	–	2.55	–	–
COC(=O)CCCCCNC(=O)[C@]12CCC(C)(C)C[C@H]1C1=CC[C@@H]3[C@@]4(C)CC[C@H](O[C@H]5O[C@H](C(=O)O)[C@@H](O)[C@H](O)[C@@H]5O)C(C)(C)[C@@H]4CC[C@@]3(C)[C@]1(C)CC2	–	98.6	5.72	–
